{"source": "paper PMC10842363", "about": "(Clinical cancer research : an official journal of the …, 2023)", "key": {"kinases": {"tested_on": "kinases", "assay": "KINOMEscan kinase selectivity assay", "format": "binding", "method_in_brief": "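Competition binding: kinases were T7 phage-tagged (grown in BL21-derived E. coli) or HEK-293-expressed with DNA tags. Incubated with biotinylated-ligand streptavidin beads and test compound (40x DMSO stocks) in SeaBlock/PBS/Tween/DTT buffer, 1 h RT. Eluted with 0.5 μM non-biotinylated ligand (30 min); kinase quantified by qPCR. Selectivity score S = hits/assays at a %Ctrl threshold, mutants excluded.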"}, "[1]": {"assay": "In vivo pharmacokinetic study, single dose", "conditions": "IP administration, CD1 female mice"}, "[2]": {"assay": "Repeated dosing tolerability", "format": "in vivo", "conditions": "repeated dosing from 30 to 100 mg/kg"}, "[3]": {"assay": "Safety readouts in treated mice", "format": "in vivo"}, "[4]": {"assay": "28-day oral dosing study in mice", "format": "in vivo", "conditions": "oral dosing for 28 days, exposures similar to 50 mpk IP; data not shown"}, "T-HEp3 cells": {"tested_on": "T-HEp3 cells", "assay": "T-HEp3 HNSCC PDX i.v. injection, solitary lung DCCs in Balb/c nu/nu mice", "format": "in vivo, human", "conditions": "50 mg/kg for 10 days, started 24 h after i.v. injection"}, "EMT6 cells": {"tested_on": "EMT6 cells", "assay": "EMT6 syngeneic spontaneous lung metastasis model", "format": "in vivo, Balb/c mice", "conditions": "10 mg/kg"}, "D-HEp3 cells": {"tested_on": "D-HEp3 cells", "assay": "Chick chorioallantoic membrane", "format": "in vivo, human", "conditions": "20 μM, 6-day treatment, CAM"}, "MMTV-HER2 cells": {"tested_on": "MMTV-HER2 cells", "assay": "Established metastases after tail vein injection of MMTV-HER2 cells", "format": "in vivo, mouse", "conditions": "50 mg/kg for 2 weeks, started 3 weeks after tail vein injection"}, "[5]": {"assay": "Mammary gland morphology in non-tumor bearing healthy mice", "format": "in vivo", "conditions": "2 weeks"}, "MMTV-HER2 tumors": {"tested_on": "MMTV-HER2 tumors", "assay": "Primary tumor growth in MMTV-HER2 females", "format": "in vivo, mouse"}, "SKBR3 cells": {"tested_on": "SKBR3 cells", "assay": "3D acini culture in Matrigel, SKBR3", "format": "cell-based", "conditions": "SKBR3, 2 μM, 10-day treatment"}, "ZR-75-1 cells": {"tested_on": "ZR-75-1 cells", "assay": "3D acini culture in Matrigel, ZR-75-1", "format": "cell-based", "conditions": "ZR-75-1, 2 μM, 10-day treatment"}, "[6]": {"tested_on": "HER2+ tumors, DCCs and metastases", "assay": "Sequential Abemaciclib then HC4 treatment in MMTV-HER2 mice", "format": "in vivo, mouse", "conditions": "for GADD34 expression in primary tumors / Ki67 staining in primary tumors: 50 mpk daily, 4 weeks"}, "GADD34 [7]": {"tested_on": "GADD34", "conditions": "MCF10A breast pre-malignant cells"}, "GADD34 [8]": {"tested_on": "GADD34", "conditions": "E0771 luminal B breast cancer cells"}, "PERK [9]": {"molecular_target": "T1, PERK (Homo sapiens, UniProt Q9NZJ5)", "T1 sequence (Q9NZJ5 30-1116)": "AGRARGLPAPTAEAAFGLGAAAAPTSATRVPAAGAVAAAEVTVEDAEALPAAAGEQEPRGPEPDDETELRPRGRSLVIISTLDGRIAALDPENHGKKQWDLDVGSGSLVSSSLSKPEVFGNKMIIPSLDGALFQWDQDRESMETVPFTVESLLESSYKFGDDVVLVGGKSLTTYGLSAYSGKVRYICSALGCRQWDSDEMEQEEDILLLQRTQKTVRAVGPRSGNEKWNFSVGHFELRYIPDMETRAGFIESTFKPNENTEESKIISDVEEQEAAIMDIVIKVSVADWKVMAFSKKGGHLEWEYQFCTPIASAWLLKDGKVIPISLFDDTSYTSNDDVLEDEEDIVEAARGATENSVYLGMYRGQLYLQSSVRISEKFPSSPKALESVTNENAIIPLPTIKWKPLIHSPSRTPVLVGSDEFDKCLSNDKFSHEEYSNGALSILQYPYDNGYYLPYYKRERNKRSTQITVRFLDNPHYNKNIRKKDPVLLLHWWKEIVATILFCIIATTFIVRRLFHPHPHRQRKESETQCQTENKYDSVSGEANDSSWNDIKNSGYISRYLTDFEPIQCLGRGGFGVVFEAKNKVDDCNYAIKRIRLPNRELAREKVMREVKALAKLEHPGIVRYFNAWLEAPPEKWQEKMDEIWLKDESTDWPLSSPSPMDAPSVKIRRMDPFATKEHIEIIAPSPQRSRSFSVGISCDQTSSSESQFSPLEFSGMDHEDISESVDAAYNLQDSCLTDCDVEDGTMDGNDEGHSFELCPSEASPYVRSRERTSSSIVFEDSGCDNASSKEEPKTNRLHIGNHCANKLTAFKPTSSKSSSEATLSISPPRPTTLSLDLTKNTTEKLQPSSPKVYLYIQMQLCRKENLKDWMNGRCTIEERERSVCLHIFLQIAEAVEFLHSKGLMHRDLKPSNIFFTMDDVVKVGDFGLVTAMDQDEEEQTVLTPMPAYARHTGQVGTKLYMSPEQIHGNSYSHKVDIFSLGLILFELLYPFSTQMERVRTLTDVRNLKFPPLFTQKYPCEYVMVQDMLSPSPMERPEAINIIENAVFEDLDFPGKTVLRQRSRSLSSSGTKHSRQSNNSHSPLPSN", "conditions": "MCF10A cells overexpressing HER2"}, "PERK [10]": {"molecular_target": "T1, PERK", "conditions": "HEK293 cells stimulated with Tunicamycin"}, "MCF10A-HER2 cells [11]": {"tested_on": "MCF10A-HER2 cells", "conditions": "MCF10A-HER2 cells treated with HC4"}, "[12]": {"tested_on": "Fv2E-ΔNPERK fusion construct-expressing cell line", "conditions": "PERK dimerization induced with AP20187"}, "PERK [13]": {"molecular_target": "PERK (Mus musculus, UniProt Q9Z2B5)", "sequence (Q9Z2B5 29-1114)": "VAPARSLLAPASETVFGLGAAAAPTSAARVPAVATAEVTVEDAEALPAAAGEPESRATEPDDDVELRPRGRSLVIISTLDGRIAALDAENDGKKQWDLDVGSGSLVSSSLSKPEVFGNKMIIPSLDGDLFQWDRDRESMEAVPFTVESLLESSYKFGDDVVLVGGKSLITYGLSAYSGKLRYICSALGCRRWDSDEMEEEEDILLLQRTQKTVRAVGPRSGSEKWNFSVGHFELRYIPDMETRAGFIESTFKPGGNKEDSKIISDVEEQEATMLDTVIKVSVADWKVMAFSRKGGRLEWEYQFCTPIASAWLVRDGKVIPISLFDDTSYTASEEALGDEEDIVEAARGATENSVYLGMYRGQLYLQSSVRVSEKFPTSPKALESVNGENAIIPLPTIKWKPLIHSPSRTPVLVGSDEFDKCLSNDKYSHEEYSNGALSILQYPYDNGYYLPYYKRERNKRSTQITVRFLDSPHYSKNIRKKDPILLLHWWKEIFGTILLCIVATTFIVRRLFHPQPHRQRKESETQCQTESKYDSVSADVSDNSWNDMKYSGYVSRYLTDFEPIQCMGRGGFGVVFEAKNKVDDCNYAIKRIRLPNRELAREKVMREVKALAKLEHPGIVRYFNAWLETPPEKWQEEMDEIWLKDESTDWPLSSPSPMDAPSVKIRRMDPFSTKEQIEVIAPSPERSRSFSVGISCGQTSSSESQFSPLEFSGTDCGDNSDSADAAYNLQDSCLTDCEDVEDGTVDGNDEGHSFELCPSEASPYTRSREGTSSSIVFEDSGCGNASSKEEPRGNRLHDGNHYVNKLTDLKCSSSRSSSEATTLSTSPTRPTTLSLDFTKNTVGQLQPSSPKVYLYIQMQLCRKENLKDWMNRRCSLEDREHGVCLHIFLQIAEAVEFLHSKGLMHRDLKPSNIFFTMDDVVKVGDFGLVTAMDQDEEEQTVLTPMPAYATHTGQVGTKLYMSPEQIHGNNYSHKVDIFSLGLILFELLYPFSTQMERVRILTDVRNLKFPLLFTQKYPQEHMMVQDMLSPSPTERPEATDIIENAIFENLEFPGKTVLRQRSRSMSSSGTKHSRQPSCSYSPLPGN", "conditions": "50 mpk IP daily, 2 weeks"}, "[14]": {"tested_on": "HER2+ DCCs and metastases"}, "[15]": {"tested_on": "HER2-driven early lesions in the mammary gland"}, "MCF10A-HER2 cells [16]": {"tested_on": "MCF10A-HER2 cells"}, "HER2 [17]": {"tested_on": "HER2"}, "HER2 [18]": {"tested_on": "HER2", "remark": "listed apart in the source"}, "HER2 [19]": {"tested_on": "HER2", "conditions": "HC4-treated vs control animals"}, "[20]": {"conditions": "MCF10A-HER2, 2 μM, +/- EGF 100 ng/ml"}, "[21]": {"conditions": "MCF10A-HER2, in presence of Thapsigargin 4 nM"}}, "note": "Read-outs that look alike come from different tables or passages of the source."}
{"smiles": "Cc1cc(NC(=O)[C@H](O)c2cc(F)cc(F)c2)ccc1-c1cnc(N)c(C(=O)NC(C)C)c1", "note": "[HC4]", "values": [{"measurement": "specificity for EIF2AK3 (PERK) over EIF2AK1 (HRI), EIF2AK2 (PKR), EIF2AK4 (GCN2) or HER2", "setting": "kinases; Supplementary Table S3", "result": "high specificity"}, {"measurement": "KINOMEscan kinase profiling selectivity", "setting": "kinases; compared to other PERK inhibitors, specifically GSK2656157, even at 10 μM", "result": "exceedingly high selectivity"}, {"measurement": "bioavailability", "setting": "[1]", "result": "demonstrated bioavailability"}, {"measurement": "body weight", "setting": "[2]", "result": "no significant changes"}, {"measurement": "tolerability", "setting": "[2]", "result": "well tolerated"}, {"measurement": "bone marrow cell homeostasis and peripheral blood white cells (total cell counts)", "setting": "[3]; MMTV-HER2 females, 50 mpk IP daily, two weeks", "result": "did not have a significant effect"}, {"measurement": "glucose levels, bone marrow or peripheral blood cell counts, drinking and feeding behavior", "setting": "[3]; non-tumor or cancer bearing mice, doses used", "result": "did not significantly affect"}, {"measurement": "effects on the pancreas or clinical chemistry (insulin and glucose levels)", "setting": "[4]", "result": "no deleterious effects"}, {"measurement": "reduction in the number of solitary HEp3 DCCs in the lung", "setting": "T-HEp3 cells", "result": "~ 3 fold"}, {"measurement": "primary tumor growth", "setting": "EMT6 cells; 17 days, not shown", "result": "without affecting"}, {"measurement": "metastatic incidence and multiplicity of lesions per lung/animal", "setting": "EMT6 cells; started 9 days after implanting, 17 days of treatment", "result": "strongly inhibited"}, {"measurement": "dormant D-HEp3 cells in vivo", "setting": "D-HEp3 cells", "result": "eradication"}, {"measurement": "increase in cleaved caspase-3 positive D-HEp3 cells in the nodules", "setting": "D-HEp3 cells", "result": 5, "unit": "fold"}, {"measurement": "frequency of already established micro-metastases", "setting": "MMTV-HER2 cells", "result": "not affecting"}, {"measurement": "macro-metastatic lesion incidence and total metastatic burden", "setting": "MMTV-HER2 cells", "result": "strongly reduce"}, {"measurement": "normal branching and morphology of the mammary gland ductal tree", "setting": "[5]", "result": "did not affect"}, {"measurement": "tumors showing regression", "setting": "MMTV-HER2 tumors; 2-week window treatment", "result": "Four"}, {"measurement": "DNA fragmentation (TUNEL staining) in tumor sections", "setting": "MMTV-HER2 tumors; 50 mpk daily, two weeks", "result": "significant increase"}, {"measurement": "median final tumor volume", "setting": "MMTV-HER2 tumors; 50 mpk daily, two weeks", "result": "significant decrease"}, {"measurement": "tumor growth", "setting": "MMTV-HER2 tumors; overt tumors, 50 mpk daily, two weeks", "result": "reduced growth rate"}, {"measurement": "levels of proliferation (phospho-histone H3 IHC) in tumors", "setting": "MMTV-HER2 tumors; vehicle- vs HC4-treated tumors", "result": "not different"}, {"measurement": "levels of apoptosis (cleaved caspase-3)", "setting": "SKBR3 cells", "result": "significantly increased"}, {"measurement": "levels of apoptosis (cleaved caspase-3)", "setting": "ZR-75-1 cells", "result": "significantly increased"}, {"measurement": "GADD34 expression in primary tumors", "setting": "[6]", "result": "completely erased"}, {"measurement": "Ki67 staining in primary tumors", "setting": "[6]", "result": "does not dramatically affect"}, {"measurement": "thapsigargin induced GADD34 expression", "setting": "GADD34 [7]", "result": "completely eliminated"}, {"measurement": "thapsigargin induced GADD34 expression", "setting": "GADD34 [8]", "result": "completely eliminated"}, {"measurement": "P-PERK (P-T980) levels", "setting": "PERK [9]", "result": "effectively decreased"}, {"measurement": "P-PERK (P-T980) levels", "setting": "PERK [10]", "result": "effectively decreased"}, {"measurement": "sensitivity to low dose thapsigargin treatment", "setting": "MCF10A-HER2 cells [11]", "result": "sensitive"}, {"measurement": "rescue of pro-apoptotic function of strong PERK activation", "setting": "[12]", "result": "fully rescued"}, {"measurement": "P-PERK inhibition in pancreatic tissue, especially pancreatic islets", "setting": "PERK [13]; IHC", "result": "only partial inhibition"}, {"measurement": "P-PERK and P-eIF2α levels by IHC", "setting": "PERK [13]; mammary gland ducts and pancreatic tissue", "result": "significant decrease"}, {"measurement": "decrease in P-PERK levels by western blot", "setting": "PERK [13]; tumor lysates", "result": "around 50%"}, {"measurement": "area of macro-metastases", "setting": "[14]; 50 mpk IP daily, two weeks", "result": "not accompanied by a significant effect"}, {"measurement": "number and incidence of lung macro-metastases (>100 cells)", "setting": "[14]; 50 mpk IP daily, two weeks", "result": "reduced"}, {"measurement": "number of DCCs in bone marrow", "setting": "[14]; 50 mpk IP daily, two weeks", "result": "significantly decreased"}, {"measurement": "number of P-Rb positive solitary DCCs in lung", "setting": "[14]; 50 mpk IP daily, two weeks", "result": "not affecting"}, {"measurement": "number of lung micro-metastases (2-100 cells)", "setting": "[14]; 50 mpk IP daily, two weeks", "result": "significant decrease"}, {"measurement": "number of non-proliferating (P-Rb negative) single DCCs in lung", "setting": "[14]; 50 mpk IP daily, two weeks", "result": "significantly reduced"}, {"measurement": "HER2+ circulating tumor cells in blood", "setting": "[14]; vehicle vs HC4-treated animals", "result": "no significant differences"}, {"measurement": "mammary glandular architecture (ductal branching)", "setting": "[15]; 24-week-old MMTV-HER2 females, 50 mpk, 2 weeks", "result": "less dense branching"}, {"measurement": "cytokeratin 8/18 expression in the luminal layer", "setting": "[15]; 50 mpk, 2 weeks", "result": "increased expression"}, {"measurement": "number of occluded hyperplasias and DCIS-like lesions relative to vehicle", "setting": "[15]; 50 mpk, 2 weeks", "result": "less than half"}, {"measurement": "hollow lumen mammary gland ducts, share of structures", "setting": "[15]; around 20 % in control females", "result": "more than 60%"}, {"measurement": "levels of proliferation (phospho-histone H3)", "setting": "MCF10A-HER2 cells [16]; 3D acini cultures, 2 μM, cell line not given", "result": "did not detect a significant change"}, {"measurement": "levels of apoptosis (cleaved caspase-3)", "setting": "MCF10A-HER2 cells [16]; MCF10A-HER2, 2 μM, 10-day treatment", "result": "significantly increased"}, {"measurement": "P-AKT, P-S6 and P-ERK1/2 levels", "setting": "HER2 [17]; [20]", "result": "downregulation"}, {"measurement": "basal and EGF-induced levels of P-EGFR and P-HER2", "setting": "HER2 [17]; [20]", "result": "decreased"}, {"measurement": "levels of P-HER2 and P-AKT", "setting": "HER2 [17]; [21]", "result": "decrease"}, {"measurement": "molecular weight of phosphorylated HER2 protein", "setting": "HER2 [17]; [21]", "result": "lower molecular weight"}, {"measurement": "total HER2 levels or heterodimerization with EGFR", "setting": "HER2 [17]; surface biotinylation and co-immunoprecipitation, data not shown", "result": "No obvious effect"}, {"measurement": "endocytosed phospho- and total HER2", "setting": "HER2 [18]; MCF10A-HER2, reversible surface biotinylation", "result": "clearly increased"}, {"measurement": "abundance of P-HER2 and total HER2 in the cell surface", "setting": "HER2 [18]; MCF10A-HER2, not shown", "result": "did not significantly alter"}, {"measurement": "P-HER2 levels in tumors (area and intensity score)", "setting": "HER2 [19]", "result": "significantly lower"}]}
{"smiles": "CCN1CCN(Cc2ccc(Nc3ncc(F)c(-c4cc(F)c5nc(C)n(C(C)C)c5c4)n3)nc2)CC1", "note": "[Abema, Abemaciclib]", "values": [{"measurement": "GADD34 expression in primary tumors", "setting": "[6]", "result": "increases"}, {"measurement": "Ki67 staining in primary tumors", "setting": "[6]", "result": "reduces"}, {"measurement": "Ki67+ solitary DCCs", "setting": "[6]; lung sections", "result": "almost absent"}]}
